In one series the target is T1, Ketohexokinase (Homo sapiens, UniProt P50053).
T1 sequence (P50053 whole entry): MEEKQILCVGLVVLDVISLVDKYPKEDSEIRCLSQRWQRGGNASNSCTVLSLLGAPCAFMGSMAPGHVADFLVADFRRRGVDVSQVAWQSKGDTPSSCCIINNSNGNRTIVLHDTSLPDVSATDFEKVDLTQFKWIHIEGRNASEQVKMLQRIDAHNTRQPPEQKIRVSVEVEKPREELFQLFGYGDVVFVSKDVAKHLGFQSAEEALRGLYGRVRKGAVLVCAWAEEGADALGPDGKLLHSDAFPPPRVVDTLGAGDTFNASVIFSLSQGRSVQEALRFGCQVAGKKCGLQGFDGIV
Briefly: Inhibition of KHK-mediated conversion of D-fructose to fructose-1-phosphate after 60 mins by high throughput mass spectrometry analysis. An outline of the steps: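 KHK enzyme assay at 25 °C with 200 µM fructose, 100 µM ATP and 2 nM KHK under steady-state conditions for 60 min. Fructose-1-P product read out by high-throughput mass spectrometry (RapidFire). 12-point dose–response curve used to derive IC50. 384-well format.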

A short description of series [1]: Metabolic stability in rat liver microsomes assessed as compound remaining after 10 mins. Format: ADME, Microsome. The conditions noted are these: read-out: Stability. On the technique in general: Liver microsomes are vesicles of endoplasmic reticulum, rich in cytochrome P450 enzymes.
Series [2] is described as follows: Volume of distribution at steady state in rat at 2 mg/kg, iv after 24 hrs. Set-up: dose 2 mg/kg, route intravenous. The conditions noted are these: in vivo, read-out: Vdss. It counts as ADME, organism-based. An outline of the steps:
(§1)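 Rat pharmacokinetics over 24 h. Oral dose 10 mg/kg and iv dose 2 mg/kg.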

A short description of series [3]: Bioavailability in rat at 10 mg/kg, po after 24 hrs. Particulars: in vivo.
The subject of a further series is Rattus norvegicus. Briefly: AUClast in rat at 10 mg/kg, po after 24 hrs. It counts as ADME, organism-based, Plasma. Set-up: time < 24 hr, dose 10 mg/kg, route oral. Particulars: in vivo. An outline of the steps:
as §1

The nature of series [4]: Cmax in rat at 10 mg/kg, po after 24 hrs. It counts as ADME, organism-based. Particulars: in vivo. More on the design: dose 10 mg/kg, route oral. An outline of the steps:
as §1

The nature of series [5]: Clearance in rat at 2 mg/kg, iv after 24 hrs. It counts as ADME, organism-based. Set-up: dose 2 mg/kg, route intravenous. The conditions noted are these: in vivo. An outline of the steps: as §1
Series [6] can be described thus: Half life in rat at 10 mg/kg, po after 24 hrs. Format: ADME, organism-based. More on the design: dose 10 mg/kg, route oral. Particulars: in vivo. An outline of the steps:
as §1

Series [7] in a line: Inhibition of sodium channel at 10 uM.

In general, IC50 refers to the concentration needed to halve the response being measured. High values mean weaker potency in that assay, low ones greater potency in that assay. Consider `CSc1nn(-c2ccccc2)c2cc(N3CCN(C4CCNCC4)CC3)ccc12`, for which half-maximal inhibition on Ketohexokinase (IC50) required 670 nM.
`CSc1nn(-c2ccccc2)c2c(OCC3CCNCC3)cccc12` returned an IC50 at Ketohexokinase of 240 nM.
Still for that read-out and setting: as for `CSc1nn(-c2ccc([N+](=O)[O-])cc2)c2cc(C3=CCNCC3)ccc12`, the figure is 480 nM.
With `CSc1nn(-c2cccc(F)c2)c2cc(C3=CCNCC3)ccc12`, at Ketohexokinase, the half-inhibitory concentration (IC50) was found to be 42 nM. Also, the remaining at 10 min in series [1] was 96%.
A word on the bioavailability: it is the share of a dose that reaches the circulation, judged against a reference dose that is usually intravenous. A low value points to poor availability. Usually Cmax stands for the peak of the concentration-time curve. One may read the clearance as the volume of plasma or blood freed of the substance per unit of time. Low readings indicate inefficient removal, high ones efficient removal. Broadly, the half-life is how long it takes for the measured level to halve. A high value points to slow loss. With `CCc1nn(-c2ccccc2)c2cc(N3CCN(C4CCNC4)CC3)ccc12` (configuration not stated), the Vd in series [2] was determined as 13.9 L/kg. The same molecule came in with a bioavailability in [3] of 72.4%. The molecule also came in with an AUClast in the series with Rattus norvegicus of 4890 ng·h/mL. Further, the maximum concentration (Cmax) in series [4] stood at 399 ng/mL. On Ketohexokinase, the half-maximal inhibitory concentration (IC50) stood at 920 nM. In [5], the clearance is 21.2 mL/min/kg. In addition, the half-life in [6] is 19.6 h.
`CCc1nc(-c2ccccc2)n2cc(N3CCNCC3)ccc12` registered a concentration for half-maximal inhibition (IC50) against Ketohexokinase of more than 20000 nM.
Take `CSc1nn(-c2ccccc2)c2cc(C3=CCNCC3)ccc12`: 80 nM corresponded to half-maximal inhibition on Ketohexokinase (IC50). The remaining at 10 min in [1] came out at 72%.
As usually defined, the inhibition is the drop in the measured response relative to a control, in per cent. Higher therefore signals a strong effect. For the molecule `CCc1nn(-c2ccccc2)c2cc(N3CCN(C4CCNCC4)CC3)ccc12`, the inhibition in series [7] stood at 61%.
In turn, `CSc1nn(-c2ccc(F)cc2)c2cc(C3=CCNCC3)ccc12` gave an IC50 on Ketohexokinase of 23 nM. In addition, the remaining at 10 min in series [1] is 105%.
At Ketohexokinase, `CSc1nn(-c2ccccc2)c2c(C3=CCNCC3)cccc12` displayed an IC50 of 11500 nM.
On the same count and under the same terms, with `CSc1nn(-c2ccccc2)c2cc(-c3ccncc3)ccc12` the figure was more than 10000 nM.
Still for that read-out and setting: as for `CSc1nn(-c2ccccc2)c2cc(NC(=O)CC3CCNCC3)ccc12`, the figure is 680 nM.
For `Cn1nc(-c2ccccc2)c2cc(N3CCNCC3)ccc21`, the half-maximal inhibitory concentration (IC50) against Ketohexokinase was 1280 nM.
In the case of `CCc1nn(-c2ccccc2)c2cc(N3CC4CNCC4C3)ccc12` (configuration not stated), in series [2], the Vd was 7.81 L/kg. In addition, the bioavailability in [3] amounted to 98.8%. The molecule further yielded an AUClast with Rattus norvegicus of 5680 ng·h/mL. For the same molecule, the peak concentration (Cmax) in [4] was found to be 619 ng/mL. Further, the clearance in [5] came out at 28.9 mL/min/kg. The same molecule had a half-life in series [6] of 3.41 h.
Turning to `CSc1nn(-c2cccc(C)c2)c2cc(C3=CCNCC3)ccc12`, the concentration for half-maximal inhibition (IC50) against Ketohexokinase turned out to be 34 nM.
`CSc1nn(-c2ccccc2)c2c(OC3CCNCC3)cccc12`: the IC50 at Ketohexokinase worked out at 1680 nM.
On the same count and under the same terms, as for `COc1ccc(-n2nc(SC)c3ccc(C4=CCNCC4)cc32)cc1`, the figure is 87 nM; as for `CSc1nn(-c2ccccc2)c2cc(C3CCNCC3)ccc12`, 330 nM.
